Measured values published in paper PMC3947313 (Journal of neurochemistry, 2013).
Positions count from the first letter of the chain named. Names and notes keep the numbering of the source.

Experiments:
[1] = biological target: double phospho-peptide containing pT202pY204 derived from the ERK activation loop
[2] = biological target: double-phosphorylated ERK2-pT202pY204 protein (UniProt P28482)
[3] = biological target: double-phosphorylated ERK2-pT202pY204 protein (UniProt P28482); remark: listed apart in the source
[4] = biological target: double phospho-peptide containing pT202pY204 derived from the ERK activation loop; remark: listed apart in the source
ERK2-pT202pY204 = assay: Enzyme-coupled; format: biochemical; details: for decrease of kcat/Km (activity) toward phospho-ERK protein: STEP variant compared to wild-type STEP; for effect of mutation on activity toward phospho-ERK protein (in words): compared to the respective wild-type phosphatase
Method in brief: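 Phospho-ERK2 protein was prepared using ERK2 and MEK1 expression plasmids. Initial rates were fitted to Michaelis-Menten for Km and kcat. At substrate << Km, kcat/Km came from first-order progress-curve fitting. Values are mean ± standard error.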

[5] = Activity of STEP variants toward pNPP; format: biochemical; details: for effect of mutation on activity toward pNPP (in words): compared to wild-type STEP, 37°C, pH 6.0
Method in brief: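 Phosphatase variants hydrolysed pNPP at 37°C in 50 mM succinic buffer (pH 6.0) with 1 mM EDTA, 2 mM DTT and ionic strength adjusted to 0.15 M with NaCl. Reactions were stopped with 1 M NaOH and read at 405 nm. Kinetic parameters came from Michaelis-Menten fits, reported as mean ± standard error.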

[6] = test system: ERK pT202pY204 phospho-peptide; format: biochemical; details: for decrease of activity toward phospho-ERK peptide: STEP mutant compared to wild-type STEP, 37°C, pH 6.0; for effect of mutation on activity toward phospho-ERK peptide (in words) / effect of mutation on Km for the phospho-ERK-peptide (in words): compared to wild-type STEP
Method in brief: (§1)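 Synthetic, HPLC-purified Tyr(P)-containing peptides were dephosphorylated at 37°C in 50 mM succinic buffer (pH 6.0), 1 mM EDTA and 2 mM DTT, ionic strength 0.15 M (NaCl). Released phosphate was measured with BIOMOL Green at 620 nm. Hydrolysis was also followed continuously by tyrosine fluorescence (excitation 280 nm, emission 305 nm). Michaelis-Menten fits gave kinetic parameters (mean ± standard error).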

[7] = test system: p38-derived phospho-peptide; assay: Activity of STEP variants toward the p38-derived phospho-peptide; format: biochemical; details: STEP mutant compared to wild-type STEP
Method in brief: as §1

Molecule: STEP K463Q (from UniProt P54829 1-565) (enzyme)
- activity toward the phospho-ERK peptide, decrease against wild-type STEP [1]: > 4 fold
- activity toward the phospho-ERK protein, decrease against wild-type STEP [2]: > 4 fold

Molecule: HePTP S23E (from UniProt P35236 1-360) (enzyme)
- activity toward phospho-ERK, decrease against wild-type HePTP [3]: 3 fold

Molecule: STEP F311A (from UniProt P54829 1-565) (enzyme)
- activity toward the ERK phospho-peptide, decrease against wild-type STEP [4]: 2 fold

B1: STEP: purified striatal-enriched protein tyrosine phosphatase (human PTPN5), wild type (protein, UniProt P54829 1-565, looked up)
Tyrosine-protein phosphatase …: MNYEGARSERENHAADDSEGGALDMCCSERLPGLPQPIVMEALDEAEGLQDSQREMPPPPPPSPPSDPAQKPPPRGAGSHSLTVRSSLCLFAASQFLLACGVLWFSGYGHIWSQNATNLVSSLLTLLKQLEPTAWLDSGTWGVPSLLLVFLSVGLVLVTTLVWHLLRTPPEPPTPLPPEDRRQSVSRQPSFTYSEWMEEKIEDDFLDLDPVPETPVFDCVMDIKPEADPTSLTVKSMGLQERRGSNVSLTLDMCTPGCNEEGFGYLMSPREESAREYLLSASRVLQAEELHEKALDPFLLQAEFFEIPMNFVDPKEYDIPGLVRKNRYKTILPNPHSRVCLTSPDPDDPLSSYINANYIRGYGGEEKVYIATQGPIVSTVADFWRMVWQEHTPIIVMITNIEEMNEKCTEYWPEEQVAYDGVEITVQKVIHTEDYRLRLISLKSGTEERGLKHYWFTSWPDQKTPDRAPPLLHLVREVEEAAQQEGPHCAPIIVHCSAGIGRTGCFIATSICCQQLRQEGVVDILKTTCQLRQDRGGMIQTCEQYQFVHHVMSLYEKQLSHQSPE
- kcat of ERK-pT202pY204 dephosphorylation (ERK2-pT202pY204; pH 7.0, 25°C, initial rates fitted to Michaelis-Menten, OD360): 0.78 s^−1

B2: L251A: STEP KIM mutant L251A (protein, UniProt P54829 1-565, looked up, variant L251A)
Tyrosine-protein phosphatase …: B1 Tyrosine-protein phosphatase … with L251A
- decrease of kcat/Km (activity) toward phospho-ERK protein (ERK2-pT202pY204; pH 7.0, 25°C): 7 fold

B3: T541A: STEP Q-loop mutant T541A (protein, UniProt P54829 1-565, looked up, variant T541A)
Tyrosine-protein phosphatase …: B1 Tyrosine-protein phosphatase … with T541A
- decrease of activity toward pNPP ([5]; STEP mutant compared to wild-type STEP, stated as 'all substrates'): 2 fold
- decrease of activity toward phospho-ERK peptide [6]: 2 fold
- decrease of activity toward phospho-p38 peptide ([7]; stated as 'all substrates'): 2 fold
- decrease of kcat/Km (activity) toward phospho-ERK protein (ERK2-pT202pY204; pH 7.0, 25°C): 2 fold

B4: S245E: S245E STEP phosphorylation mimic mutation (protein, UniProt P54829 1-565, looked up, variant S245E)
Tyrosine-protein phosphatase …: B1 Tyrosine-protein phosphatase … with S245E
- effect of mutation on activity toward pNPP (in words) [5]: did not affect
- effect of mutation on activity toward phospho-ERK peptide (in words) [6]: did not affect
- decrease of kcat/Km (activity) toward phospho-ERK protein (ERK2-pT202pY204; pH 7.0, 25°C): 50 fold

B5: L249A: STEP KIM mutant L249A (protein, UniProt P54829 1-565, looked up, variant L249A)
Tyrosine-protein phosphatase …: B1 Tyrosine-protein phosphatase … with L249A
- decrease of kcat/Km (activity) toward phospho-ERK protein (ERK2-pT202pY204; pH 7.0, 25°C): 2.5 fold

B6: STEP (R242 and R243): STEP with combined mutation of R242 and R243 to alanine (protein, UniProt P54829 1-565, looked up, variant R242A R243A)
Tyrosine-protein phosphatase …: B1 Tyrosine-protein phosphatase … with R242A, R243A
- effect of combined R-to-A mutation on ERK dephosphorylation (in words) (ERK2-pT202pY204; compared to single R-to-A mutations of STEP): did not promote a further decrease

B7: R243A: STEP KIM mutant R243A (protein, UniProt P54829 1-565, looked up, variant R243A)
Tyrosine-protein phosphatase …: B1 Tyrosine-protein phosphatase … with R243A
- decrease of kcat/Km (activity) toward phospho-ERK protein (ERK2-pT202pY204; pH 7.0, 25°C): 6 fold

B8: T330D: STEP pY-binding loop mutant T330D (protein, UniProt P54829 1-565, looked up, variant T330D)
Tyrosine-protein phosphatase …: B1 Tyrosine-protein phosphatase … with T330D
- effect of mutation on activity toward pNPP (in words) [5]: did not affect
- increase of activity toward p38-derived phospho-peptide [7]: 2–3 fold
- increase of kcat/Km toward phospho-ERK protein (ERK2-pT202pY204; STEP mutant compared to wild-type STEP): 1.3 fold

B9: Q462F: STEP WPD-loop mutant Q462F (protein, UniProt P54829 1-565, looked up, variant Q462F)
Tyrosine-protein phosphatase …: B1 Tyrosine-protein phosphatase … with Q462F
- effect of mutation on Km for the phospho-ERK-peptide (in words) [6]: significantly lower
- effect of mutation on activity toward phospho-ERK protein (in words) (ERK2-pT202pY204): increase

B10: E543: STEP Q-loop mutant, conserved E543 mutated to arginine (protein, UniProt P54829 1-565, looked up, variant E543R)
Tyrosine-protein phosphatase …: B1 Tyrosine-protein phosphatase … with E543R
- effect of mutation on activity toward phospho-ERK protein (in words) (ERK2-pT202pY204): no effect

B11: T330A: STEP pY-binding loop mutant T330A (protein, UniProt P54829 1-565, looked up, variant T330A)
Tyrosine-protein phosphatase …: B1 Tyrosine-protein phosphatase … with T330A
- effect of mutation on activity toward pNPP (in words) [5]: did not affect
- effect of mutation on activity toward phospho-ERK peptide (in words) [6]: did not affect

B12: F311A: STEP second-site loop mutant F311A (protein, UniProt P54829 1-565, looked up, variant F311A)
Tyrosine-protein phosphatase …: B1 Tyrosine-protein phosphatase … with F311A
- effect of mutation on activity toward pNPP (in words) [5]: did not affect
- decrease of activity toward phospho-ERK peptide [6]: 2 fold
- decrease of kcat/Km (activity) toward phospho-ERK protein (ERK2-pT202pY204; pH 7.0, 25°C): 2 fold

B13: K329A: STEP pY-binding loop mutant K329A (protein, UniProt P54829 1-565, looked up, variant K329A)
Tyrosine-protein phosphatase …: B1 Tyrosine-protein phosphatase … with K329A
- effect of mutation on activity toward pNPP (in words) [5]: weakly
- effect of mutation on activity toward phospho-ERK peptide (in words) [6]: weakly
- effect of mutation on activity toward phospho-ERK protein (in words) (ERK2-pT202pY204): did not affect

B14: K463Q: STEP WPD-loop mutant K463Q (protein, UniProt P54829 1-565, looked up, variant K463Q)
Tyrosine-protein phosphatase …: B1 Tyrosine-protein phosphatase … with K463Q
- decrease of activity toward phospho-ERK peptide [6]: more than 4 fold
- decrease of kcat/Km (activity) toward phospho-ERK protein (ERK2-pT202pY204; pH 7.0, 25°C): more than 4 fold

B15: Q462H: STEP WPD-loop mutant Q462H (protein, UniProt P54829 1-565, looked up, variant Q462H)
Tyrosine-protein phosphatase …: B1 Tyrosine-protein phosphatase … with Q462H
- effect of mutation on Km for the phospho-ERK-peptide (in words) [6]: significantly lower
- effect of mutation on activity toward phospho-ERK protein (in words) (ERK2-pT202pY204): increase

B16: R242A: STEP KIM mutant R242A (protein, UniProt P54829 1-565, looked up, variant R242A)
Tyrosine-protein phosphatase …: B1 Tyrosine-protein phosphatase … with R242A
- decrease of kcat/Km (activity) toward phospho-ERK protein (ERK2-pT202pY204; pH 7.0, 25°C): 4 fold
